Test results from ChEMBL document CHEMBL1157951, “Weakly antimalarial flavonol arabinofuranosides from Calycolpus warszewiczianus” (J Nat Prod, 2006).
Active and inactive are the calls of the source. The calls are words filed in the database; no cut-off is given here.

Tests used:
Plasmodium falciparum = test: Antiplasmodial activity against chloroquine-resistant Plasmodium falciparum W2; assay type: functional, organism-based
Leishmania mexicana = test: Antileishmanial activity against Leishmania mexicana WHO-MOHM/B2/82/BELZ promastigote at 40 ug/mL by XTT assay; assay type: functional, organism-based
Summary of the method: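 Promastigotes of L. mexicana (WHO-MOHM/B2/82/BELZ), cultured by established protocols, in a colorimetric growth assay; read-out is reduction of the tetrazolium salt XTT to a water-soluble formazan. Compounds tested at 40 µg/mL.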

Trypanosoma cruzi = test: Antitrypanosomal activity against Trypanosoma cruzi Tulahuen at 50 ug/mL by beta-galactosidase assay; assay type: functional, organism-based
Summary of the method: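 A transgenic T. cruzi expressing β-galactosidase (Tulahuen strain, clone C4) was used. Growth of the intracellular stage was read from cleavage of the colorimetric substrate chlorophenol red-β-D-galactoside. Compounds tested at 50 µg/mL.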

Vero = test: Cytotoxicity against african green monkey Vero cells after 4 hrs by MTT assay; assay type: cell-based; conditions: Chlorocebus sabaeus

SMILES	IC50 (Plasmodium falciparum)	Activity (Leishmania mexicana)	Activity (Trypanosoma cruzi)	IC50 (Vero)
O=c1c(O[C@@H]2O[C@@H](CO)[C@H](O)[C@H]2O)c(-c2cc(O)c(O)c(O)c2)oc2cc(O)cc(O)c12	27.8 µM	inactive	inactive	
O=C(Oc1cc(O)cc2oc(-c3ccc(O)c(O)c3)c(O[C@@H]3O[C@@H](CO)[C@H](O)[C@H]3O)c(=O)c12)c1cc(O)c(O)c(O)c1	14.5 µM	inactive	inactive	86.5 µM
CC(=O)OC[C@@H]1O[C@@H](Oc2c(-c3cc(O)c(O)c(O)c3)oc3cc(O)cc(O)c3c2=O)[C@H](O)[C@H]1OC(C)=O		inactive	inactive	456 µM
CC(=O)O[C@@H]1[C@@H](O)[C@H](Oc2c(-c3cc(O)c(O)c(O)c3)oc3cc(O)cc(O)c3c2=O)O[C@H]1CO		inactive	inactive	
Oc1cc(O)c2c(c1)O[C@H](c1ccc(O)c(O)c1)[C@H](O)C2 [(-)-EPICATECHIN]	> 50 µM			184 µM
